Results from ChEMBL document CHEMBL1143370, “Effect of fluorination on the pharmacological profile of 11beta isomers of fulvestrant in breast carcinoma cells” (J Med Chem, 2009).
Active and inactive are the calls of the source. The rule behind the calls is not given here.

Tests used:
[1] = target: T1, Estrogen receptor (Homo sapiens) (UniProt P03372); assay: Antiestrogenic activity at human recombinant estrogen receptor alpha assessed as inhibition of recruitment of LxxLL-containing coactivators after 30 mins by ELISA in absence of estradiol
T1 sequence (whole entry): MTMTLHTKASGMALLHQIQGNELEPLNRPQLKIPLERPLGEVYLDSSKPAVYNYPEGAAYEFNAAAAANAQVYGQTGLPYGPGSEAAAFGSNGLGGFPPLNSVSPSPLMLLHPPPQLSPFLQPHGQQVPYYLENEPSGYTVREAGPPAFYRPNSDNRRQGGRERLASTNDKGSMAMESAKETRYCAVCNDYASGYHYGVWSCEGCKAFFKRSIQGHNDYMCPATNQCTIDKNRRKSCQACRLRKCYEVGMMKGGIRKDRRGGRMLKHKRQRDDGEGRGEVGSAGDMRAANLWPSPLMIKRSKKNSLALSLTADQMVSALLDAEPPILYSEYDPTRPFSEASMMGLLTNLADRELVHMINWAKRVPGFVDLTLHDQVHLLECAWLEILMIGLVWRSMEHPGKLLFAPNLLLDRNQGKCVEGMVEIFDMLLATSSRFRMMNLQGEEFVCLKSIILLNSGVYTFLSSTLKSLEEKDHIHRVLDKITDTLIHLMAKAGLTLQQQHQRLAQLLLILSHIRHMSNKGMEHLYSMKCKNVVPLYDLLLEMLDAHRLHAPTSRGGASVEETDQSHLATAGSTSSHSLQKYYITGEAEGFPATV

MCF7 [2] = assay: Antiproliferative activity against human MCF7 cells after 3 days at 10 nM by crystal violet staining; format: functional, cell-based
[3] = target: T1, Estrogen receptor (Homo sapiens); assay: Displacement of [3H]estradiol from human recombinant estrogen receptor alpha by radiometric assay relative to estradiol
In short: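 Purified recombinant human ERα; competition with [3H]E2 binding at 0 °C; inhibition curves give relative binding affinity (RBA).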

[4] = target: T1, Estrogen receptor (Homo sapiens); assay: Antiestrogenic activity at human recombinant estrogen receptor alpha assessed as inhibition of recruitment of LxxLL-containing coactivators after 30 mins by ELISA in presence of estradiol
MCF7 [5] = assay: Down regulation of estrogen receptor alpha expression in human MCF7 cells after 24 hrs by Western blot analysis; format: functional, cell-based
In short: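 MCF-7 breast carcinoma cells exposed to increasing concentrations of each compound for 24 h, with untreated control cultures kept in parallel. Equal amounts of solubilized protein were analysed for ERα by Western blotting. The experiment was done twice.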

[6] = target: T1, Estrogen receptor (Homo sapiens); assay: Binding affinity to estrogen receptor alpha in human MCF7 cells assessed as inhibition of [3H]E2 accumulation after 45 mins by whole cell competition binding assay; format: cell-based
In short: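 Intact MCF-7 cells incubated 45 min with [3H]E2 at 1 nM, alone (control) or with competitor at 1 nM to 1 µM; cellular [3H]E2 accumulation measured, with unlabeled E2 as reference.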

MCF7 [7] = assay: Antiproliferative activity against estradiol-stimulated human MCF7 cells after 3 days at 10 nM by crystal violet staining; format: functional, cell-based
MCF7 [8] = assay: Down regulation of estrogen receptor alpha expression in human MCF7 cells at 100 nM after 24 hrs by immunofluorescence staining; format: functional, cell-based
In short: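 MCF-7 cells treated 24 h at 100 nM, untreated control; ERα shown by immunofluorescence with HC-20 antiserum, Texas Red labeling.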

MCF7 [9] = assay: Suppression of estradiol-induced down regulation of estrogen receptor alpha expression in human MCF7 cells at 1 uM after 24 hrs by immunofluorescence staining; format: functional, cell-based
In short: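 ERα immunofluorescence (HC-20 antiserum, Texas Red) in MCF-7 cells after 24 h with E2 at 1 nM and/or compound at 1 µM; untreated control included.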

MCF7 [10] = assay: Down regulation of estrogen receptor alpha expression in human MCF7 cells after 24 hrs by Western blot analysis in presence of 3,17beta-dihydroxy-11beta-[4,4,5,5,6,6,7,7-octafluoro-9-(4,4,5,5,5-pentafluoropentane-1-sulfinyl)nonyl]estra-1,3,5(10)-triene; format: functional, cell-based
In short: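 MCF-7 cells exposed 24 h to increasing concentrations, untreated cultures run in parallel; equal amounts of solubilized protein Western blotted for ERα; experiment done twice.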

MCF7 [11] = assay: Suppression of estradiol-induced down regulation of estrogen receptor alpha expression in human MCF7 cells at 1 uM after 24 hrs by Western blot analysis; format: functional, cell-based
In short: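 Western blot of ERα in MCF-7 cells after 24 h with compound at 1 µM, alone or with 10 nM E2; equal protein loading; experiment done twice.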

Compound | Activity [1] | Activity (MCF7 [2]) | relative binding affinity (RBA) [3] | Activity [4] | Activity (MCF7 [5]) | Activity [6] | Activity (MCF7 [7]) | Activity (MCF7 [8]) | Activity (MCF7 [9]) | Activity (MCF7 [10]) | Activity (MCF7 [11])
C[C@]12C[C@H](CCCCCCCCC[S+]([O-])CCCC(F)(F)C(F)(F)F)[C@@H]3c4ccc(O)cc4CC[C@H]3[C@@H]1CC[C@@H]2O (stereo partly specified) | Active | Active | 6 | Active | Active | Active | Active | Active | – | – | –
C[C@]12C[C@H](CCCC(F)(F)C(F)(F)C(F)(F)C(F)(F)CC[S+]([O-])CCCC(F)(F)C(F)(F)F)[C@@H]3c4ccc(O)cc4CC[C@H]3[C@@H]1CC[C@@H]2O (stereo partly specified) | Active | Active | 2 | Active | – | – | – | inactive | Active | inactive | Active
C[C@]12CC[C@@H]3c4ccc(O)cc4C[C@@H](CCCCCCCCC[S+]([O-])CCCC(F)(F)C(F)(F)F)[C@H]3[C@@H]1CC[C@@H]2O (stereo partly specified) | – | Active | 10 | – | Active | – | Active | Active | – | – | –
